# PGC1a acetyl inh: inhibitors of PGC1a acetylation signal, primary screen, cell-based, U2OS, AlphaScreen, inhibitor mode. inhibition, % at 15.6 µM. 350,000 compounds, 0.17% hits. AlphaScreen anti-acetyl-lysine; with virally co-expressed GCN5 acetyltransferase. AID 651687, 2012;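 active means every replicate shows inhibition of at least 40%; inconclusive means mean inhibition at least 40% but some replicate below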;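 further: 0% = neutral control wells and 100% = positive control wells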
# Xi reactivation: activators of inactive X chromosome reactivation, primary screen, imaging, XiGFP fibroblasts, GFP high-content imaging, set 2 | activation, % at 7.58 µM | AID 743238, 2013 | 360,000 compounds, 0.055% hits | XiGFP mouse fibroblasts, % GFP-positive cells imaging, 3 d; cells co-treated with 5-aza-dC sensitizer; scaled so ellipticine positive control = 100%;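 active means mean normalized replicate activation at least 10% and every replicate at or above 10%; inconclusive means only one of the two criteria met; inactive means mean below 10% and not all replicates reach 10%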;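 further: 0% = median of on-plate neutral control wells and 100% = ellipticine 6 µM median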
#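 Schedule: 3 d treatment, 15 min room-temperature fixation; system: 68-5-11 XiGFP fibroblast line; buffer or medium: DMEM plus 5-aza-dC sensitizer; control set: ellipticine 6 µM positive control; compound: one concentration, pinned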
# Cneo AK release: Cryptococcus neoformans cell lysis inducers, primary screen, AK release luminescence, single concentration | C. neoformans lysis, adenylate kinase release luminescence, 4 h; normalised: neutral wells 0, clomiphene wells 100 | lysis activity, % at 15 µM | 360,000 compounds, 0.2% hits | AID 651654, 2012;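 active means mean lysis activity across replicates of at least 80%, whatever share of replicates individually reach that level; inactive means mean lysis activity below 80%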
#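 Assay system: log-phase C. neoformans yeast / Quantity: yeast cell density of 5 × 10^6 cells/mL / Medium: fresh YPD growth medium / Compound: single dose / Timing: static 4 h at 37 °C with compound, 1 h detection / Measured by: adenylate kinase release luminescence / Read-out: lysis from increased AK signal / Benchmarks: Clomiphene as positive lysis control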
# DENV2 CPE: inhibitors of DENV2 cytopathic effect, primary screen, cell-based, plate reader, single concentration. CPE inhibition, % at 9.99 µM. 350,000 compounds, 1.7% hits. DENV2-infected cells, cytopathic effect rescue; in the data active means CPE inhibition above about 20%, passing the limit was not always enough; inconclusive means no clear call, values can overlap the other calls; tested in BHK-21 cells;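 further: 0% = median of neutral control wells and 100% = median of positive control wells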
# FN deposition inh: inhibitors of fibronectin matrix deposition, primary screen, AH1F cells, Alexa488-fibronectin fluorescence, plate reader | AH1F fibroblasts, overnight | inhibition, % at 12.6 µM | 350,000 compounds, 0.086% hits;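 active means mean inhibition across replicates of 30% or more, regardless of how many single replicates reach that level; inconclusive means mean under 30% yet at least half of replicates reach 30%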;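 further: positive control wells lacked labelled fibronectin entirely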
#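 Assay system: AH1F fibroblast monolayer, labelled fibronectin deposition. Amount: 10000 cells per well. Also added: labelled fibronectin 24 nM. Compound: single-point pinned compound. Incubation: cell attachment 1 h, compound and FN exposure overnight. Detection: fluorescence after three HBSS washes, excitation 485 nm, emission 525 nm. Read-out: inhibition of fibronectin deposition signal.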
# CFTR F508del cor: F508del CFTR correction, initial screen, CFBE line, single point; activity (quench increase), % at 7.58 µM; AID 720511, 2013; CFBE cells, YFP halide quenching; stimulated with forskolin plus potentiator P3; % fluorescence drop versus neutral controls; 350,000 compounds, 0.36% hits;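 active means mean added fluorescence quench of at least 8% versus neutral control, with both replicates also reaching 8%; inconclusive means only one of the mean or replicate conditions met; inactive means mean below 8% and not both replicates reaching 8%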;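 further: cells transiently co-express mutant CFTR-F508del with the halide-sensitive YFP; corrector assay measuring rescue of mutant channel to the surface after 24 h compound exposure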
# An asterisk follows results filed as active; ? = inconclusive; / = no result shown; ! = a repeat was not active. Hits are enriched below; roughly 1.9% of the tested compounds scored in any of these assays.
SMILES,PGC1a acetyl inh,Xi reactivation,Cneo AK release,DENV2 CPE,FN deposition inh,CFTR F508del cor
C[C@H](CO)N1C[C@H](C)[C@@H](CN(C)Cc2cccc(F)c2)Oc2cc(-c3ccc(F)cc3)ccc2S1(=O)=O,19,-1,/,/,/,1
C[C@H](CO)N1C[C@H](C)[C@H](CN(C)C)Oc2ccc(NC(=O)Nc3cccc4ccccc34)cc2CC1=O,2,0,-11,35*,/,0
COc1ccc2c3c([nH]c2c1)[C@H](CO)N(Cc1cccc(F)c1)CC31CN(Cc2ccccn2)C1,/,0,/,23*,/,-3
CCn1c(SC(C)C(=O)NCC2CCCO2)nc2ccccc21 (stereo not drawn),/,-1,2,-3,-1,15*
C[C@@H]1CN([C@@H](C)CO)C(=O)Cc2cc(NC(=O)Nc3ccc(F)cc3)ccc2O[C@H]1CN(C)S(=O)(=O)c1cccs1,-4,0,0,19,-9,1
COc1ccc(/C=N/Nc2cc(C)nc3ccccc23)cc1,/,0,0,-29,9,-1
COc1ccccc1-c1cn(CC[C@H]2CC[C@H](NC(=O)C3CCC3)[C@H](CO)O2)nn1,-7,0,1,35*,/,0
O=C(C[C@@H]1C=C[C@H](NS(=O)(=O)c2ccccc2F)[C@H](CO)O1)NCCCN1CCOCC1,2,5,1,-1,-4,3
C[C@@H]1CN([C@H](C)CO)C(=O)c2cc(C3=CCCC3)cnc2O[C@H]1CN(C)Cc1cccc(F)c1,2,-1,68,7,/,2
CCc1ccc(NC(=O)N(CCCN2CCOCC2)Cc2cccs2)cc1,12,0,0,34*,-2,-3
NS(=O)(=O)c1cccc(NC(=O)COC(=O)Cc2ccc(S(=O)(=O)N3CCOCC3)s2)c1,/,140*,1,3,2,1
COc1ccc(NC(=O)CSc2n[nH]c(-c3ccccc3)n2)cc1S(N)(=O)=O,-1,0,-2,52*,-2,1
CN(C)CCNc1oc(COc2ccc(-c3ccccc3)cc2)nc1C#N,58*,/,-1,1,/,-3
CCCNC(=O)Nc1ccc2c(c1)C(=O)N(C)C[C@H](OC)[C@@H](C)CN(Cc1ccncc1)[C@@H](C)CO2,5,0,-1,/,0,-5
COCC(=O)N1CCC2(CC1)CN(C(=O)CN1CCOCC1)[C@@H](CO)c1c2c2ccc(OC)cc2n1C,-10,0,/,3,/,-3
O=C(N[C@@H]1CC[C@@H](CCn2cc(C3(O)CCCC3)nn2)O[C@@H]1CO)C1CCCCC1,5,0,-1,9,/,0
CN1C(=O)c2cc(NC(=O)Nc3cccc(Cl)c3)ccc2OC[C@H]2O[C@H](CC(=O)O)CC[C@H]21,0,0,34,-7,-18,0
COc1ccc2c3c([nH]c2c1)[C@H](CO)N(C(=O)Cc1ccccc1)CC31CCN(C(=O)Cc2ccccc2)CC1,9,1,/,5,/,3
O=C(Cc1ccc(Cl)cc1)OCC(=O)c1ccc[nH]1,5,-1,-2,-4,-2,23*
O=C(C[C@@H]1CC[C@@H](NC(=O)Nc2ccc3c(c2)OCO3)[C@@H](CO)O1)NCc1ccc2c(c1)OCO2,2,-1,-2,29*,/,-2
